Measurements from ChEMBL document CHEMBL3259739, “Synthesis and structure-activity relationship of trisubstituted thiazoles as Cdc7 kinase inhibitors” (Eur J Med Chem, 2014).

Tested on: not listed separately
Assay: Intrinsic clearance in human liver microsomes at 1 uM after 30 mins by reverse phase HPLC analysis in presence of NADPH
Format: ADME
Conditions: read-out: CLH
Outline: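 Reactions were stopped with MeCN after 0 or 30 min. Samples were analysed by reverse-phase HPLC–tandem MS to give intrinsic clearance (µl/min/mg).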

SMILES	microsomal CLint at 1 µM [µL/min/mg]
COc1ccc(-c2nc(-c3ccnc(N)n3)sc2C(N)=O)c(Cl)c1	43
CCOC(=O)c1sc(-c2ccncc2)nc1O	17
NC(=O)c1sc(-c2ccnc(N)n2)nc1-c1ccc(Cl)cc1Cl	19

Biological target: Wee1-like protein kinase (Homo sapiens) (UniProt P30291)
Sequence (P30291 whole entry, looked up): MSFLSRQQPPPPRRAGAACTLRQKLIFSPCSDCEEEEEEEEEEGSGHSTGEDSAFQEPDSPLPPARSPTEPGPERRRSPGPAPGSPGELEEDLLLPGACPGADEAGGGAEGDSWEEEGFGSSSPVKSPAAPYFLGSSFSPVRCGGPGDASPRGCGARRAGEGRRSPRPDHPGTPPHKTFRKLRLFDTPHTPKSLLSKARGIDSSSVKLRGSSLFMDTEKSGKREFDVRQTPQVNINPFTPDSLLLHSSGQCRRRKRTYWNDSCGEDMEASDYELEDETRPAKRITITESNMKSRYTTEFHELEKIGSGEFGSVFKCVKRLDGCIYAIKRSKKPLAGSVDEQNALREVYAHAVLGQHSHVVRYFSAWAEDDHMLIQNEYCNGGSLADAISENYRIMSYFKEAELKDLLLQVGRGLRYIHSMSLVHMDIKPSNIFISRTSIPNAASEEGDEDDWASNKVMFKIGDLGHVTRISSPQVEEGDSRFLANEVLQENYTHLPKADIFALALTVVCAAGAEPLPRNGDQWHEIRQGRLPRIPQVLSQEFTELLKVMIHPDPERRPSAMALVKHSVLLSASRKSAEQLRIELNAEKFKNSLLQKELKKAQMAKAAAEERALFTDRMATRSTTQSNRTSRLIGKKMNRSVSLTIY
Assay: Inhibition of WEE1 (unknown origin) at 1 uM relative to control
Conditions: values are per cent of control
Outline: (§1)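 KinomeSCAN competitive binding panel of 100 kinases; compounds tested at 1 µM in duplicate; read-out is percent […] control.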

SMILES	residual binding, % of control [%]
COc1ccc(-c2nc(-c3ccnc(N)n3)sc2C(N)=O)c(Cl)c1	94
CCOC(=O)c1sc(-c2ccncc2)nc1O	73
NC(=O)c1sc(-c2ccnc(N)n2)nc1-c1ccc(Cl)cc1Cl	74

Biological target: Phosphatidylinositol 4,5-bisphosphate 3-kinase catalytic subunit alpha isoform (Homo sapiens) (UniProt P42336)
Sequence (P42336 whole entry, canonical isoform): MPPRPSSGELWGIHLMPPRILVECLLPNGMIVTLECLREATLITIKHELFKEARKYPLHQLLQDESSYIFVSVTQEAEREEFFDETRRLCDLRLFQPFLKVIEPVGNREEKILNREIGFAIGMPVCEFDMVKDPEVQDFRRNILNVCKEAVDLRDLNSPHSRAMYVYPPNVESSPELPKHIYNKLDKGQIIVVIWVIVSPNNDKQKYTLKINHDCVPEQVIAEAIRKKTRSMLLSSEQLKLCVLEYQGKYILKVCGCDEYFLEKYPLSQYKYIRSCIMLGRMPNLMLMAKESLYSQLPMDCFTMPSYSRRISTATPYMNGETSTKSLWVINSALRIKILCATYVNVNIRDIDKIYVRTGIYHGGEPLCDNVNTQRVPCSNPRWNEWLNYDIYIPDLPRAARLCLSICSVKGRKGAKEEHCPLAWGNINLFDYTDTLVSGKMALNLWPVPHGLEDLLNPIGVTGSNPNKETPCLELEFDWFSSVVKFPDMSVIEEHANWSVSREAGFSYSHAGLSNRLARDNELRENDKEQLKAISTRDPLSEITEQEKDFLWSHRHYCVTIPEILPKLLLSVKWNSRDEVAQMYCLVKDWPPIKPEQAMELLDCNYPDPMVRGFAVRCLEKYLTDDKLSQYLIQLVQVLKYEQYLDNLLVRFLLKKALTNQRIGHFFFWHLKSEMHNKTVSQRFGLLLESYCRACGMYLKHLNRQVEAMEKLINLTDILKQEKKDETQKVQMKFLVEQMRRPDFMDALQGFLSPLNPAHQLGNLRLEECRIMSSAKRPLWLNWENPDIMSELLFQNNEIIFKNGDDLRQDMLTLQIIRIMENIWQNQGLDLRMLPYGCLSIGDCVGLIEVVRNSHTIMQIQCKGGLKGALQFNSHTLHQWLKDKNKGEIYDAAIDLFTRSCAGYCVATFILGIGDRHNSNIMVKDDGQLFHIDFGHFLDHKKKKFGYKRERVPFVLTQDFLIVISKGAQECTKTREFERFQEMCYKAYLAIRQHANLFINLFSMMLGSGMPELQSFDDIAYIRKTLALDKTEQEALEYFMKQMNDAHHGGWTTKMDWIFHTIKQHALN
Assay: Inhibition of PIK3CA (unknown origin) at 1 uM relative to control
Conditions: values are per cent of control
Outline: as §1

SMILES	residual binding, % of control [%]
COc1ccc(-c2nc(-c3ccnc(N)n3)sc2C(N)=O)c(Cl)c1	83
CCOC(=O)c1sc(-c2ccncc2)nc1O	100
NC(=O)c1sc(-c2ccnc(N)n2)nc1-c1ccc(Cl)cc1Cl	78

Biological target: Receptor-interacting serine/threonine-protein kinase 2 (Homo sapiens) (UniProt O43353)
Sequence (O43353 whole entry): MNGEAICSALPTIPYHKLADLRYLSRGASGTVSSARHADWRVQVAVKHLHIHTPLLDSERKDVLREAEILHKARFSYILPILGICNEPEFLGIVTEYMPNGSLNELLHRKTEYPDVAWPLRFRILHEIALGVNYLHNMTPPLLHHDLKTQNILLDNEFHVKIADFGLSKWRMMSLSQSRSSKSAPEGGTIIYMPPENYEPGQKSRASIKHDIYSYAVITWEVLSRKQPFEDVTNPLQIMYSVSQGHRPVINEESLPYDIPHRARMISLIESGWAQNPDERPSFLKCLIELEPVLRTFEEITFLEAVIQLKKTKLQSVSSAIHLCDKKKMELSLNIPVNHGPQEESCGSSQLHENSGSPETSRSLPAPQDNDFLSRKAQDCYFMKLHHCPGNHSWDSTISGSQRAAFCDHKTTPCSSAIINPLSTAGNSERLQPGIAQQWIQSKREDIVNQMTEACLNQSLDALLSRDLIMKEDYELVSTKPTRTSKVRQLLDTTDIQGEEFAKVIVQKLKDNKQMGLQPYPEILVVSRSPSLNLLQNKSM
Assay: Inhibition of RIPK2 (unknown origin) at 1 uM relative to control
Conditions: values are per cent of control
Outline: as §1

SMILES	residual binding, % of control [%]
COc1ccc(-c2nc(-c3ccnc(N)n3)sc2C(N)=O)c(Cl)c1	96
CCOC(=O)c1sc(-c2ccncc2)nc1O	99
NC(=O)c1sc(-c2ccnc(N)n2)nc1-c1ccc(Cl)cc1Cl	82

Biological target: Protein-tyrosine kinase 6 (Homo sapiens) (UniProt Q13882)
Sequence (Q13882 whole entry, looked up): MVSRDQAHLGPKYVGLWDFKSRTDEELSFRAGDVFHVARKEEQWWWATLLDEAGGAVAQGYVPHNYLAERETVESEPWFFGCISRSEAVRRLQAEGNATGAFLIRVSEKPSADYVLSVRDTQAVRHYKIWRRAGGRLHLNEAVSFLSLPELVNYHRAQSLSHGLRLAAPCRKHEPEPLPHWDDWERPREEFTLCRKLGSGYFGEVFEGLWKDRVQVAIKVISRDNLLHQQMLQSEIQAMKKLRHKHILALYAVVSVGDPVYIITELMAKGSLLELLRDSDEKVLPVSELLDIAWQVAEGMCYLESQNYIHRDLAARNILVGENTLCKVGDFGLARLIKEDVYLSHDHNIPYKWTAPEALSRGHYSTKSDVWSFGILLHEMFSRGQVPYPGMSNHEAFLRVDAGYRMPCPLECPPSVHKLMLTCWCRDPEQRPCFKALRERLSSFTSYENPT
Assay: Inhibition of BRK (unknown origin) at 1 uM relative to control; values are per cent of control
Conditions: not given

SMILES	residual activity [%]
COc1ccc(-c2nc(-c3ccnc(N)n3)sc2C(N)=O)c(Cl)c1	80
CCOC(=O)c1sc(-c2ccncc2)nc1O	94
NC(=O)c1sc(-c2ccnc(N)n2)nc1-c1ccc(Cl)cc1Cl	68

Biological target: Tyrosine-protein kinase BTK (Homo sapiens) (UniProt Q06187)
Sequence (Q06187 whole entry): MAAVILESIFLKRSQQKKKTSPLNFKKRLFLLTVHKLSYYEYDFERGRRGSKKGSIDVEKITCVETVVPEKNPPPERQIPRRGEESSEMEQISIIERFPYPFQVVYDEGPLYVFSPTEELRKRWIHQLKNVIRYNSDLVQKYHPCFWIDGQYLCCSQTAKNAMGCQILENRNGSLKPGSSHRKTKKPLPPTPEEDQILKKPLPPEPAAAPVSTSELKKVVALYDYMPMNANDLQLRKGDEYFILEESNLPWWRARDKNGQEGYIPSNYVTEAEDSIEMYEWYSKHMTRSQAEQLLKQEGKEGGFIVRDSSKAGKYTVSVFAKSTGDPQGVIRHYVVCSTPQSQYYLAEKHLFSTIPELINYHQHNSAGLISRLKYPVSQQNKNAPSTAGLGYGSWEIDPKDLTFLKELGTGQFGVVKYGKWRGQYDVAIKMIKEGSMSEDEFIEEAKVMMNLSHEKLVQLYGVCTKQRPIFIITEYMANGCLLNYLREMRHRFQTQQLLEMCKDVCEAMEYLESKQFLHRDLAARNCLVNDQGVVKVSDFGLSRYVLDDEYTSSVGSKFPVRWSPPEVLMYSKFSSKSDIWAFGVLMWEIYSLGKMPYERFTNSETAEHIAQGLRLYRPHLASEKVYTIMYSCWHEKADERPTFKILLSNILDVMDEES
Assay: Inhibition of BTK (unknown origin) at 1 uM relative to control; values are per cent of control
Conditions: not given

SMILES	residual activity [%]
COc1ccc(-c2nc(-c3ccnc(N)n3)sc2C(N)=O)c(Cl)c1	76
CCOC(=O)c1sc(-c2ccncc2)nc1O	92
NC(=O)c1sc(-c2ccnc(N)n2)nc1-c1ccc(Cl)cc1Cl	75

Biological target: RAC-alpha serine/threonine-protein kinase (Homo sapiens) (UniProt P31749)
Sequence (P31749 whole entry): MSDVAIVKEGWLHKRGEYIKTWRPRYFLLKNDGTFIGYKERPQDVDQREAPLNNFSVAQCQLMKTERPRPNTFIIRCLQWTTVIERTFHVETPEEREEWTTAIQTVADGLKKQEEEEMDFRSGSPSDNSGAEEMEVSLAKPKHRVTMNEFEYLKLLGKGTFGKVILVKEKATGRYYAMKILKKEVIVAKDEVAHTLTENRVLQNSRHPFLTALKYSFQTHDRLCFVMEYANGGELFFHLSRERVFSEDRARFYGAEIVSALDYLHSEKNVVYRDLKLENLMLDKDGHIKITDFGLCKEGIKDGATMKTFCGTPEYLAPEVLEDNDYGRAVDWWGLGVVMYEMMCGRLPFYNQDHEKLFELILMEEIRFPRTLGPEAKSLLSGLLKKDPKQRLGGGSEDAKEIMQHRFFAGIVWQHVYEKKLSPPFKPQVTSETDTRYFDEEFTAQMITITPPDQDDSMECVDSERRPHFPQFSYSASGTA
Assay: Inhibition of AKT1 (unknown origin) at 1 uM relative to control; values are per cent of control
Conditions: not given

SMILES	residual activity [%]
COc1ccc(-c2nc(-c3ccnc(N)n3)sc2C(N)=O)c(Cl)c1	66
CCOC(=O)c1sc(-c2ccncc2)nc1O	75
NC(=O)c1sc(-c2ccnc(N)n2)nc1-c1ccc(Cl)cc1Cl	80

Biological target: RAC-beta serine/threonine-protein kinase (Homo sapiens) (UniProt P31751)
Sequence (P31751 whole entry): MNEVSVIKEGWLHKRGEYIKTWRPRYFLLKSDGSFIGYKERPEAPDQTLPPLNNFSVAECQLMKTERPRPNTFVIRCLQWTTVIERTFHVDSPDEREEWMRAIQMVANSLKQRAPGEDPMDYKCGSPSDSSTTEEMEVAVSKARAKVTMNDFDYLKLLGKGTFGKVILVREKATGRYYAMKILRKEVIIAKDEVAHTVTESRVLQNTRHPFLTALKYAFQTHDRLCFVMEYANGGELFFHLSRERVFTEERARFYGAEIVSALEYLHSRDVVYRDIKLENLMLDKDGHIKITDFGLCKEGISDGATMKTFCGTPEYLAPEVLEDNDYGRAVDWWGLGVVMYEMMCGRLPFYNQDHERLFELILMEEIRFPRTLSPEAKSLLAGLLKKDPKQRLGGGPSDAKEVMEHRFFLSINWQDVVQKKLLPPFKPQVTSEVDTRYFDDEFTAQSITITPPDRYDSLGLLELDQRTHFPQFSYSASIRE
Assay: Inhibition of AKT2 (unknown origin) at 1 uM relative to control; values are per cent of control
Conditions: not given

SMILES	residual activity [%]
COc1ccc(-c2nc(-c3ccnc(N)n3)sc2C(N)=O)c(Cl)c1	100
CCOC(=O)c1sc(-c2ccncc2)nc1O	96
NC(=O)c1sc(-c2ccnc(N)n2)nc1-c1ccc(Cl)cc1Cl	100

Biological target: T1, Rhodopsin kinase GRK1 (Homo sapiens) (UniProt Q15835)
T1 sequence (whole entry): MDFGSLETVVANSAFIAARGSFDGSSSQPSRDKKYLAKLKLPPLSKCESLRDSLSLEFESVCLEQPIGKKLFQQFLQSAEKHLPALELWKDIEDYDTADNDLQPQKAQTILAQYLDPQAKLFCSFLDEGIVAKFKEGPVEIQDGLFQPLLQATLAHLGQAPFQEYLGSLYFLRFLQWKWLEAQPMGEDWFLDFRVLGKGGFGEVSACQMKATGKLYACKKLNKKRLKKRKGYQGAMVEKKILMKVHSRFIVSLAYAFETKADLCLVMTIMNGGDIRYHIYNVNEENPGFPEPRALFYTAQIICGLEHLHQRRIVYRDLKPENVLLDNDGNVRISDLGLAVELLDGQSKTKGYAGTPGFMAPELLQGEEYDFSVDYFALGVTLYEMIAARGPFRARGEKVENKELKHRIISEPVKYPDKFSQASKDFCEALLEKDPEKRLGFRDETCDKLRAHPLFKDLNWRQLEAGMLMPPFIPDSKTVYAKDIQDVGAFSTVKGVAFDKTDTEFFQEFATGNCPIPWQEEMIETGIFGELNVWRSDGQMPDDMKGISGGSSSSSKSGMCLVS
Assay: Inhibition of GRK1 (unknown origin) at 1 uM relative to control; values are per cent of control
Conditions: not given

SMILES	residual activity [%]
COc1ccc(-c2nc(-c3ccnc(N)n3)sc2C(N)=O)c(Cl)c1	100
CCOC(=O)c1sc(-c2ccncc2)nc1O	99
NC(=O)c1sc(-c2ccnc(N)n2)nc1-c1ccc(Cl)cc1Cl	75

Biological target: Mitogen-activated protein kinase kinase kinase kinase 1 (Homo sapiens) (UniProt Q92918)
Assay: Inhibition of HPK1 (unknown origin) at 1 uM relative to control; values are per cent of control
Conditions: not given

SMILES	residual activity [%]
COc1ccc(-c2nc(-c3ccnc(N)n3)sc2C(N)=O)c(Cl)c1	100
CCOC(=O)c1sc(-c2ccncc2)nc1O	81
NC(=O)c1sc(-c2ccnc(N)n2)nc1-c1ccc(Cl)cc1Cl	64

Biological target: T2, Dual specificity mitogen-activated protein kinase kinase 5 (Homo sapiens) (UniProt Q13163)
T2 sequence (whole entry): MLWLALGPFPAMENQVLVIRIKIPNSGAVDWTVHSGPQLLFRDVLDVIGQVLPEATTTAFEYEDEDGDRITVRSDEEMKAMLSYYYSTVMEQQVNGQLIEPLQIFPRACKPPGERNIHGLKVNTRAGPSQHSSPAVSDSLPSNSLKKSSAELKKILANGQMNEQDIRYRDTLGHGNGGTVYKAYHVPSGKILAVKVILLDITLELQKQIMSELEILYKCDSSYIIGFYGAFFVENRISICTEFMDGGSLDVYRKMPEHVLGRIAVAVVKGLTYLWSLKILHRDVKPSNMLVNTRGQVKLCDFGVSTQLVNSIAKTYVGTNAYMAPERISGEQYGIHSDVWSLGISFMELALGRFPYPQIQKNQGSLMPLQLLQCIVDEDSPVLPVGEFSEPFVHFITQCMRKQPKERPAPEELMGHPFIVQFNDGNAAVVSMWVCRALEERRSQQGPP
Assay: Inhibition of MEK5 (unknown origin) at 1 uM relative to control; values are per cent of control
Conditions: not given

SMILES	residual activity [%]
COc1ccc(-c2nc(-c3ccnc(N)n3)sc2C(N)=O)c(Cl)c1	80
CCOC(=O)c1sc(-c2ccncc2)nc1O	83
NC(=O)c1sc(-c2ccnc(N)n2)nc1-c1ccc(Cl)cc1Cl	79

Biological target: T3, Serine/threonine-protein kinase 4 (Homo sapiens) (UniProt Q13043)
T3 sequence (whole entry): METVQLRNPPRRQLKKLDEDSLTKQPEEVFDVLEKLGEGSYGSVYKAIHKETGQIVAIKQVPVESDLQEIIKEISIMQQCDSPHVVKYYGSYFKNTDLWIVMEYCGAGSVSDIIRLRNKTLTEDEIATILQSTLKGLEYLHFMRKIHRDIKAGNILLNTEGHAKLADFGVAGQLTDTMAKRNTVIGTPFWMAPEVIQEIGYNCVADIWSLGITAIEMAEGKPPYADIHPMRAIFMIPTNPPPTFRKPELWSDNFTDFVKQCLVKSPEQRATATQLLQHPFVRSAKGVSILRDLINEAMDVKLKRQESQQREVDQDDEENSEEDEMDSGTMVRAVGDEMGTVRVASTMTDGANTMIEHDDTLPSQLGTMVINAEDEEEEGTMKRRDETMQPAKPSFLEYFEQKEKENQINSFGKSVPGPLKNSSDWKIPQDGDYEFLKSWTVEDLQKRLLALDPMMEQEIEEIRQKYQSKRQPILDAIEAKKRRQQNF
Assay: Inhibition of MST2 (unknown origin) at 1 uM relative to control; values are per cent of control
Conditions: not given

SMILES	residual activity [%]
COc1ccc(-c2nc(-c3ccnc(N)n3)sc2C(N)=O)c(Cl)c1	71
CCOC(=O)c1sc(-c2ccncc2)nc1O	84
NC(=O)c1sc(-c2ccnc(N)n2)nc1-c1ccc(Cl)cc1Cl	100

Biological target: Serine/threonine-protein kinase mTOR (Homo sapiens) (UniProt P42345)
Assay: Inhibition of MTOR (unknown origin) at 1 uM relative to control; values are per cent of control
Conditions: not given

SMILES	residual activity [%]
COc1ccc(-c2nc(-c3ccnc(N)n3)sc2C(N)=O)c(Cl)c1	74
CCOC(=O)c1sc(-c2ccncc2)nc1O	93
NC(=O)c1sc(-c2ccnc(N)n2)nc1-c1ccc(Cl)cc1Cl	93

Biological target: LIM domain kinase 1 (Homo sapiens) (UniProt P53667)
Sequence (P53667 whole entry, looked up, the tested form may be a part): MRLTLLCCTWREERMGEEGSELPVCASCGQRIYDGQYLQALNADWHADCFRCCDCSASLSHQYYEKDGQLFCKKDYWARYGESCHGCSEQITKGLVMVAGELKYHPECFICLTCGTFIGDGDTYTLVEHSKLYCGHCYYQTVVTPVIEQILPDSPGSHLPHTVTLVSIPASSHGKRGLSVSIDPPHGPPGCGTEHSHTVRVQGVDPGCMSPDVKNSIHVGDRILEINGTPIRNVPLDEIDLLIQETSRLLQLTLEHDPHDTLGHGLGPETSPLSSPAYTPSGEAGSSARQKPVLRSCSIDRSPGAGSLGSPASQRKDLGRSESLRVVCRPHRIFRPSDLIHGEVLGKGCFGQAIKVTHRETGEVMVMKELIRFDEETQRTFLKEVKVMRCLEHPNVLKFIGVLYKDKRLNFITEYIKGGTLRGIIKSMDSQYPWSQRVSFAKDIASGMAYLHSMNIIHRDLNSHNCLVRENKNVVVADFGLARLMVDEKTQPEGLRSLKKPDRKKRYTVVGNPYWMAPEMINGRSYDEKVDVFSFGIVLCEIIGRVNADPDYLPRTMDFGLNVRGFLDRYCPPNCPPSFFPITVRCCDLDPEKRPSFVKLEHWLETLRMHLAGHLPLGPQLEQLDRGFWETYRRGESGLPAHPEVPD
Assay: Inhibition of LIMK1 (unknown origin) at 1 uM relative to control; values are per cent of control
Conditions: not given

SMILES	residual activity [%]
COc1ccc(-c2nc(-c3ccnc(N)n3)sc2C(N)=O)c(Cl)c1	78
CCOC(=O)c1sc(-c2ccncc2)nc1O	100
NC(=O)c1sc(-c2ccnc(N)n2)nc1-c1ccc(Cl)cc1Cl	100

Biological target: Dual specificity tyrosine-phosphorylation-regulated kinase 1A (Homo sapiens) (UniProt Q13627)
Assay: Inhibition of DYRK1A (unknown origin) at 1 uM relative to control; values are per cent of control
Conditions: not given

SMILES	residual activity [%]
COc1ccc(-c2nc(-c3ccnc(N)n3)sc2C(N)=O)c(Cl)c1	0.2
CCOC(=O)c1sc(-c2ccncc2)nc1O	100
NC(=O)c1sc(-c2ccnc(N)n2)nc1-c1ccc(Cl)cc1Cl	0.1

Biological target: Mitogen-activated protein kinase kinase kinase kinase 4 (Homo sapiens) (UniProt O95819)
Assay: Inhibition of MAP4K4 (unknown origin) at 1 uM relative to control; values are per cent of control
Conditions: not given

SMILES	residual activity [%]
COc1ccc(-c2nc(-c3ccnc(N)n3)sc2C(N)=O)c(Cl)c1	89
CCOC(=O)c1sc(-c2ccncc2)nc1O	80
NC(=O)c1sc(-c2ccnc(N)n2)nc1-c1ccc(Cl)cc1Cl	72
